According to ChEMBL document CHEMBL4813947, “New dual ATP-competitive inhibitors of bacterial DNA gyrase and topoisomerase IV active against ESKAPE pathogens” (Eur J Med Chem, 2021):
Converted amounts (≈) assume the structure as drawn.

How the values were obtained:
Escherichia coli [1] = assay: Antibacterial activity against Escherichia coli 20204 assessed as inhibition of bacterial growth by CLSI protocol based broth microdilution assay; type: functional
Escherichia coli [2] = assay: Antibacterial activity against Escherichia coli MG1655 harboring GyrB R136C mutant assessed as inhibition of bacterial growth in presence of efflux pump inhibitor PAbetaN by CLSI protocol based broth microdilution assay; type: functional
Summary of the method: (§1)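 Minimum inhibitory concentration by standard serial broth microdilution following CLSI guidelines. Medium was MHBII broth (22 g/L powder: beef extract, casein acid hydrolysate, starch), with MHBII agar (14 g agar per L broth). Where noted, assayed without and with efflux pump substrate phenylalanine-arginine β-naphthylamide (PAβN).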

[3] = Inhibition of Escherichia coli topoisomerase assessed as reduction in relaxation of supercoiled pNO1 DNA measured after 30 mins by fluorescence assay
Summary of the method: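 Enzyme run per an earlier-reported procedure; IC50 fitted from seven inhibitor concentrations, mean of three independent measurements.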

Staphylococcus aureus [4] = assay: Antibacterial activity against Staphylococcus aureus ATCC 29213 assessed as inhibition of bacterial growth by CLSI protocol based broth microdilution assay; type: functional
Acinetobacter baumannii [5] = assay: Antibacterial activity against Acinetobacter baumannii ATCC 17978 assessed as inhibition of bacterial growth by CLSI protocol based broth microdilution assay; type: functional
DNA gyrase [6] = target: DNA gyrase (Staphylococcus aureus, UniProt P0A0K8+P20831); assay: Inhibition of Staphylococcus aureus DNA gyrase assessed reduction in supercoiling of relaxed pNO1 DNA measured after 30 mins by fluorescence assay
Escherichia coli [7] = assay: Antibacterial activity against Escherichia coli ATCC 25922 assessed as inhibition of bacterial growth by CLSI protocol based broth microdilution assay; type: functional
DNA gyrase [8] = target: DNA gyrase (Escherichia coli, UniProt P0AES4+P0AES6); assay: Inhibition of Escherichia coli DNA gyrase assessed as reduction in supercoiling of relaxed pNO1 DNA measured after 30 mins by fluorescence assay
[9] = Drug metabolism in rat liver S9 fraction assessed as hydroxylated benzothiazole ring metabolite; type: ADME, subcellular
Staphylococcus aureus [10] = assay: Antibacterial activity against vancomycin-resistant wild type Staphylococcus aureus ATCC 700699 assessed as inhibition of bacterial growth by CLSI protocol based broth microdilution assay; type: functional; summary of the method: as §1
[11] = Ratio of genotoxicity in CHO-K1 cells by invitro micronucleus test to MIC for vancomycin-resistant Staphylococcus aureus ATCC 700699; type: toxicity, cell-based; settings: hamster
Pseudomonas aeruginosa [12] = assay: Antibacterial activity against Pseudomonas aeruginosa ATCC 27853 assessed as inhibition of bacterial growth by CLSI protocol based broth microdilution assay; type: functional
Staphylococcus aureus [13] = assay: Ratio of MIC for methicillin-resistant Staphylococcus aureus ATCC 43300 harboring GyrB T173A mutant to MIC for methicillin-resistant wild type Staphylococcus aureus ATCC 43300; type: functional
[14] = system: human topoisomerase 2alpha; assay: Selectivity ratio of IC50 for inhibition of human topoisomerase 2alpha to IC50 for inhibition of Escherichia coli DNA gyrase; type: toxicity; settings: read-out: Ratio IC50
[15] = system: human topoisomerase 2alpha; assay: Selectivity ratio of IC50 for inhibition of human topoisomerase 2alpha to IC50 for inhibition of Staphylococcus aureus DNA gyrase; type: toxicity; settings: read-out: Ratio IC50
Escherichia coli [16] = assay: Antibacterial activity against clinical isolate ciprofloxacin resistance Escherichia coli 31859 assessed as inhibition of bacterial growth by CLSI protocol based broth microdilution assay; type: functional; summary of the method: as §1
[17] = system: human topoisomerase 2alpha; assay: Selectivity ratio of IC50 for inhibition of human topoisomerase 2alpha to IC50 for inhibition of Staphylococcus aureus topoisomerase IV; type: toxicity; settings: read-out: Ratio IC50
Staphylococcus aureus [18] = assay: Ratio of MIC for vancomycin-resistant Staphylococcus aureus ATCC 700699 harboring GyrB […] mutant to MIC for vancomycin-resistant wild type Staphylococcus aureus ATCC 700699; type: functional
Staphylococcus aureus [19] = assay: Ratio of MIC for methicillin-resistant Staphylococcus aureus ATCC 43300 harboring GyrB R144I mutant to MIC for methicillin-resistant wild type Staphylococcus aureus ATCC 43300; type: functional
[20] = Drug metabolism in rat liver S9 fraction assessed as direct glucuronide conjugate; type: ADME, subcellular
Escherichia coli [21] = assay: Antibacterial activity against Escherichia coli MG1655 in presence of efflux pump inhibitor PAbetaN assessed as inhibition of bacterial growth by CLSI protocol based broth microdilution assay; type: functional
Staphylococcus aureus [22] = assay: Ratio of MIC for vancomycin-resistant Staphylococcus aureus ATCC 700699 harboring GyrB R144I mutant to MIC for vancomycin-resistant wild type Staphylococcus aureus ATCC 700699; type: functional
Klebsiella pneumoniae = assay: Antibacterial activity against Klebsiella pneumoniae ATCC 10031 assessed as inhibition of bacterial growth by CLSI protocol based broth microdilution assay; type: functional
Staphylococcus aureus [23] = assay: Antibacterial activity against methicillin-resistant Staphylococcus aureus ATCC 43300 harboring GyrB T173A mutant assessed as inhibition of bacterial growth by CLSI protocol based broth microdilution assay; type: functional; summary of the method: as §1
Pseudomonas aeruginosa [24] = assay: Antibacterial activity against Pseudomonas aeruginosa 19488 assessed as inhibition of bacterial growth by CLSI protocol based broth microdilution assay; type: functional
Acinetobacter baumannii [25] = assay: Antibacterial activity against clinical isolate ciprofloxacin resistance Acinetobacter baumannii ATCC BAA-1605 assessed as inhibition of bacterial growth by CLSI protocol based broth microdilution assay; type: functional; summary of the method: as §1
Enterococcus faecalis = assay: Antibacterial activity against Enterococcus faecalis ATCC 29212 assessed as inhibition of bacterial growth by CLSI protocol based broth microdilution assay; type: functional
Staphylococcus aureus [26] = assay: Antibacterial activity against methicillin-resistant Staphylococcus aureus ATCC 43300 harboring GyrB R144I mutant assessed as inhibition of bacterial growth by CLSI protocol based broth microdilution assay; type: functional; summary of the method: as §1
Staphylococcus aureus [27] = assay: Antibacterial activity against methicillin-resistant wild type Staphylococcus aureus ATCC 43300 assessed as inhibition of bacterial growth by CLSI protocol based broth microdilution assay; type: functional; summary of the method: as §1
[28] = Drug metabolism in rat liver S9 fraction assessed as hydroxylated methyl-pyrrole moiety metabolite; type: ADME, subcellular
[29] = Ratio of genotoxicity in CHO-K1 cells in presence of rat liver S9 fraction by invitro micronucleus test to MIC for Enterococcus faecalis ATCC 29212; type: toxicity, cell-based; settings: CHO-K1 cells with rat liver S9 fraction
Escherichia coli [30] = assay: Antibacterial activity against wild type Escherichia coli MG1655 assessed as inhibition of bacterial growth by CLSI protocol based broth microdilution assay; type: functional; summary of the method: as §1
HepG2 = assay: Cytotoxicity against human HepG2 cells upto 100 uM by lactate dehydrogenase assay; type: cell-based
Summary of the method: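 HepG2 or MCF-7 cells grown in EMEM with 2 mM L-glutamine, penicillin/streptomycin, 10% FBS at 37 °C, 5% CO2; LDH release kit per manufacturer, test concentrations up to 100 µM.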

[31] = Ratio of genotoxicity in CHO-K1 cells in presence of rat liver S9 fraction by invitro micronucleus test to MIC for methicillin-resistant wild type Staphylococcus aureus ATCC 43300; type: toxicity, cell-based; settings: CHO-K1 cells with rat liver S9 fraction
Staphylococcus aureus [32] = assay: Antibacterial activity against vancomycin-resistant Staphylococcus aureus ATCC 700699 harboring GyrB R144I mutant assessed as inhibition of bacterial growth by CLSI protocol based broth microdilution assay; type: functional; summary of the method: as §1
Staphylococcus aureus [33] = assay: Antibacterial activity against methicillin-resistant Staphylococcus aureus ATCC 43300 assessed as inhibition of bacterial growth by CLSI protocol based broth microdilution assay; type: functional; summary of the method: as §1
[34] = Ratio of genotoxicity in CHO-K1 cells by invitro micronucleus test to MIC for Enterococcus faecalis ATCC 29212; type: toxicity, cell-based; settings: hamster

Cc1[nH]c(C(=O)Nc2nc3c(OCc4ccsc4)cc(C(=O)O)cc3s2)c(Cl)c1Cl
MIC (Escherichia coli [1]): 1 µg/mL (≈ 2.07 µM)
MIC (Escherichia coli [2]): 2 µg/mL
IC50 [3]: 340 nM
MIC (Staphylococcus aureus [4]): 0.25 µg/mL (≈ 0.518 µM)
MIC (Acinetobacter baumannii [5]): 1 µg/mL (≈ 2.07 µM)
IC50 (DNA gyrase [6]): < 10 nM
MIC (Escherichia coli [7]): 4 µg/mL (≈ 8.29 µM)
IC50 (DNA gyrase [8]): < 10 nM
Drug metabolism [9]: Metabolite_Detected
MIC (Staphylococcus aureus [10]): 0.0313 µg/mL (≈ 0.0649 µM)
selectivity ratio [11]: 247
MIC (Pseudomonas aeruginosa [12]): 2 µg/mL (≈ 4.15 µM)
Ratio (Staphylococcus aureus [13]): 2
selectivity ratio [14]: 450
selectivity ratio [15]: 450
MIC (Escherichia coli [16]): 2 µg/mL (≈ 4.15 µM)
selectivity ratio [17]: 54
Ratio (Staphylococcus aureus [18]): 2
Ratio (Staphylococcus aureus [19]): 4
Drug metabolism [20]: Metabolite_Detected
MIC (Escherichia coli [21]): 0.125 µg/mL
Ratio (Staphylococcus aureus [22]): 2
MIC (Klebsiella pneumoniae): 2 µg/mL (≈ 4.15 µM)
MIC (Staphylococcus aureus [23]): 0.125 µg/mL (≈ 0.259 µM)
MIC (Pseudomonas aeruginosa [24]): 16 µg/mL (≈ 33.2 µM)
MIC (Acinetobacter baumannii [25]): 0.5 µg/mL (≈ 1.04 µM)
MIC (Enterococcus faecalis): 0.0156 µg/mL (≈ 0.0323 µM)
MIC (Staphylococcus aureus [26]): 0.25 µg/mL (≈ 0.518 µM)
MIC (Staphylococcus aureus [27]): 0.0625 µg/mL (≈ 0.13 µM)
Drug metabolism [28]: Metabolite_Detected
selectivity ratio [29]: 1920
MIC (Escherichia coli [30]): > 64 µg/mL
Activity (HepG2): Non-Toxic
selectivity ratio [31]: 478
MIC (Staphylococcus aureus [32]): 0.0625 µg/mL (≈ 0.13 µM)
MIC (Staphylococcus aureus [33]): 0.0625 µg/mL (≈ 0.13 µM)
selectivity ratio [34]: 495
